Key:
[1] = biological target: Protein kinase C (PKC) (Rattus norvegicus) (UniProt P05696+P68403+P09216+P63319+P09215+Q64617+Q9WTQ0+P09217); test: Inhibition of rat PKC at 10 uM relative to control
Method in brief: (§1)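 Screening panel of over 37 receptors and enzymes relevant to cardiovascular effects or toxicity. Each target was tested at a single concentration of 10 µM, with % activity reported.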

[2] = biological target: Carnitine O-palmitoyltransferase 1, liver isoform (Rattus norvegicus) (UniProt P32198); test: Inhibition of rat carnitine palmitoyltransferase-1 at 10 uM relative to control; method in brief: as §1
[3] = biological target: D(2) dopamine receptor (Homo sapiens) (UniProt P14416); test: Inhibition of human dopamine D2S receptor at 10 uM relative to control; method in brief: as §1
[4] = Cmax in rabbit at 0.3 to 3 mg/kg; type: ADME, organism-based, Oryctolagus cuniculus; details: in vivo
Method in brief: (§2)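 Rabbits were dosed at 0.3, 1.0 and 3.0 mg/Kg. Effective refractory period was measured in atrium and ventricle, and blood pressure was recorded. The plasma concentration giving 20% atrial ERP prolongation (EC20) was calculated.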

[5] = biological target: 5-hydroxytryptamine receptor 4 (Cavia porcellus) (UniProt O70528); test: Inhibition of guinea pig 5-HT4 receptor at 10 uM relative to control; method in brief: as §1
[6] = biological target: Adrenergic receptor alpha-2 (Rattus norvegicus) (UniProt P22086+P19328+P22909); test: Inhibition of rat alpha-2 adrenergic receptor at 10 uM relative to control; method in brief: as §1
[7] = biological target: 5-hydroxytryptamine receptor 1B (Rattus norvegicus) (UniProt P28564); test: Inhibition of rat 5HT-1B receptor at 10 uM relative to control; method in brief: as §1
[8] = biological target: D(3) dopamine receptor (Homo sapiens) (UniProt P35462); test: Inhibition of human dopamine D3 receptor at 10 uM relative to control; method in brief: as §1
[9] = biological target: Sodium-dependent dopamine transporter (Homo sapiens) (UniProt Q01959); test: Inhibition of human DAT at 10 uM relative to control; method in brief: as §1
[10] = biological target: Progesterone receptor (Homo sapiens) (UniProt P06401); test: Inhibition of human progesterone B receptor at 10 uM relative to control; method in brief: as §1
[11] = biological target: Glucocorticoid receptor (Rattus norvegicus) (UniProt P06536); test: Inhibition of rat glucocorticoid receptor at 10 uM relative to control; method in brief: as §1
[12] = Volume of distribution at steady state in rat at 2 mg/kg administered as intra-arterial infusion for 10 mins and 5 mg/kg, po; type: ADME, organism-based; details: in vivo, read-out: Vdss
Method in brief: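 Rat PK: 2.0 mg/kg by intra-arterial infusion over 10 min and 5.0 mg/kg by oral gavage, vehicle 40% PEG 400, 40% water, 20% ethanol for both routes; Vss from 3 animals, reported as mean.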

[13] = biological target: Estrogen receptor (Homo sapiens) (UniProt P03372); test: Inhibition of human ER-alpha at 10 uM relative to control; method in brief: as §1
MAO-B = MAO-B (Homo sapiens, UniProt P27338); test: Inhibition of human MAOB at 10 uM relative to control; method in brief: as §1
Rattus norvegicus [14] = species: Rattus norvegicus; test: Inhibition of rat L-type calcium channel dihydropyridine binding site at 10 uM relative to control
Method in brief: (§3)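 Single-concentration screen at 10 µM across a panel of over 37 receptors and enzymes linked to cardiovascular effects or toxicity. Read-out is percent activity.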

Oryctolagus cuniculus = species: Oryctolagus cuniculus; test: Induction of […] effective refractory period prolongation in rabbit; type: functional; method in brief: as §2
[15] = biological target: Adrenergic receptor beta (Rattus norvegicus) (UniProt P18090+P10608+P26255); test: Inhibition of rat beta adrenergic receptor at 10 uM relative to control; method in brief: as §1
[16] = Metabolic stability in human liver microsomes assessed as compound remaining at 3 uM after 10 mins; type: ADME; details: read-out: Stability
Method in brief: (§4)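 Parent compound at 3 µM was incubated 10 min in human, rat or mouse liver microsomes with appropriate co-factors. Read-out is percent of parent remaining.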

[17] = biological target: Adenosine receptor A2a (Homo sapiens) (UniProt P29274); test: Inhibition of human adenosine A2A receptor at 10 uM relative to control; method in brief: as §1
Rattus norvegicus [18] = test: Induction of QT interval prolongation in rat at 3 mg/kg, iv administered as infusion for 5 mins by ECG analysis; type: functional
Method in brief: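 Rats were dosed at 3 mg/Kg. Block of IKur was read as the percent change in the ECG QT interval; mean blood pressure and plasma concentration were recorded alongside. Values are means of 2-4 experiments.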

[19] = biological target: Mu-type opioid receptor (Homo sapiens) (UniProt P35372); test: Inhibition of human mu opioid receptor at 10 uM relative to control; method in brief: as §1
Rattus norvegicus [20] = species: Rattus norvegicus; test: Inhibition of rat GABAA central-type benzodiazepine receptor at 10 uM relative to control; method in brief: as §3
[21] = AUC in rat at 5 mg/kg, po; type: ADME, organism-based; details: in vivo
Method in brief: (§5)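 Rats (3 per compound) received intra-arterial infusion over 10 min or oral gavage. Vehicle for both routes was 40% PEG 400, 40% water and 20% ethanol. Values are means of 3 animals.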

[22] = biological target: Sodium-dependent serotonin transporter (Homo sapiens) (UniProt P31645); test: Inhibition of human SERT at 10 uM relative to control; method in brief: as §1
[23] = Metabolic stability in rat liver microsomes assessed as compound remaining at 3 uM after 10 mins; type: ADME; details: read-out: Stability; method in brief: as §4
[24] = Clearance in rat at 2 mg/kg administered as intra-arterial infusion for 10 mins and 5 mg/kg, po; type: ADME, organism-based; details: in vivo, iv; method in brief: as §5
Rattus norvegicus [25] = species: Rattus norvegicus; test: Inhibition of rat muscarinic acetylcholine receptor at 10 uM relative to control; method in brief: as §3
[26] = Plasma concentration in rat at 3 mg/kg, iv administered as infusion for 5 mins; type: ADME, organism-based
Method in brief: (§6)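 Rats were dosed at 3 mg/Kg. QT interval on ECG, mean blood pressure (% change) and plasma concentration were measured. Values are means of 2-4 experiments.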

Rattus norvegicus [27] = test: Toxicity in rat assessed as increase in blood pressure at 3 mg/kg, iv administered as infusion for 5 mins; type: organism-based; details: in vivo; method in brief: as §6
[28] = biological target: L-type calcium channel, benzothiazepine binding site (Rattus norvegicus, UniProt P22002+P27732+Q02485); test: Inhibition of rat L-type calcium channel benzothiazepine binding site at 10 uM relative to control; method in brief: as §1
MAO-A = MAO-A (Homo sapiens, UniProt P21397); test: Inhibition of human MAOA at 10 uM relative to control; method in brief: as §1
[29] = Metabolic stability in mouse liver microsomes assessed as compound remaining at 3 uM after 10 mins; type: ADME; details: read-out: Stability; method in brief: as §4
[30] = biological target: Somatostatin receptor type 2 (Homo sapiens) (UniProt P30874); test: Inhibition of human SS2 receptor at 10 uM relative to control; method in brief: as §1
[31] = biological target: Phosphodiesterase 3 (Homo sapiens) (UniProt Q14432+Q13370); test: Inhibition of human PDE3 at 10 uM relative to control; type: protein assay
Rattus norvegicus [32] = species: Rattus norvegicus; test: Inhibition of rat sodium channel site 2 at 10 uM relative to control; method in brief: as §3
[33] = biological target: Sodium-dependent noradrenaline transporter (Homo sapiens) (UniProt P23975); test: Inhibition of human NET at 10 uM relative to control; method in brief: as §1
Rattus norvegicus [34] = species: Rattus norvegicus; test: Inhibition of rat opioid receptor at 10 uM relative to control; method in brief: as §3
[35] = biological target: Histamine H1 receptor (Homo sapiens) (UniProt P35367); test: Inhibition of human histamine H1 receptor at 10 uM relative to control; method in brief: as §1

Glucocorticoid receptor (Rattus norvegicus), sequence (P06536 whole entry, the tested form may be a part): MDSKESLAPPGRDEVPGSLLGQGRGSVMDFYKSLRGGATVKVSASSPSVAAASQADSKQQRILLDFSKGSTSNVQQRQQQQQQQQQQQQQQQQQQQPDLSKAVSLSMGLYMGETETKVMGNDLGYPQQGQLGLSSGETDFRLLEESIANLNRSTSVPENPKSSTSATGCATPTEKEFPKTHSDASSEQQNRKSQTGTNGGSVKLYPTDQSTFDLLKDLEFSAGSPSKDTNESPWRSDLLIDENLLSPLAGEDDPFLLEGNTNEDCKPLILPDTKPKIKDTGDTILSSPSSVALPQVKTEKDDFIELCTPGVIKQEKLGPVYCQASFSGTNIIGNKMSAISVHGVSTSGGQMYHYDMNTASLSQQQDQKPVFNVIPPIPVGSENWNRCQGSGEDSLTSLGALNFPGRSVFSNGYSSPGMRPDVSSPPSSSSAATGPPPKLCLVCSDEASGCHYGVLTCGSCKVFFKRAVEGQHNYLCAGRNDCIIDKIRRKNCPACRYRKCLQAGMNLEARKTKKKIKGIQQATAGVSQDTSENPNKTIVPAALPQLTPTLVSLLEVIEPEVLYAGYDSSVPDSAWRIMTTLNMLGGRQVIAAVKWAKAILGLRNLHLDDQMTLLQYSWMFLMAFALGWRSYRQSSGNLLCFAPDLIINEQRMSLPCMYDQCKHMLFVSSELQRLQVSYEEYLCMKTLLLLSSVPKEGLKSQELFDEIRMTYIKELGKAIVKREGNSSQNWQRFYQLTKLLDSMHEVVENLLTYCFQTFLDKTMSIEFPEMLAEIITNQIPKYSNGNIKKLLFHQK
Sodium-dependent serotonin transporter (Homo sapiens), sequence (P31645 whole entry, looked up): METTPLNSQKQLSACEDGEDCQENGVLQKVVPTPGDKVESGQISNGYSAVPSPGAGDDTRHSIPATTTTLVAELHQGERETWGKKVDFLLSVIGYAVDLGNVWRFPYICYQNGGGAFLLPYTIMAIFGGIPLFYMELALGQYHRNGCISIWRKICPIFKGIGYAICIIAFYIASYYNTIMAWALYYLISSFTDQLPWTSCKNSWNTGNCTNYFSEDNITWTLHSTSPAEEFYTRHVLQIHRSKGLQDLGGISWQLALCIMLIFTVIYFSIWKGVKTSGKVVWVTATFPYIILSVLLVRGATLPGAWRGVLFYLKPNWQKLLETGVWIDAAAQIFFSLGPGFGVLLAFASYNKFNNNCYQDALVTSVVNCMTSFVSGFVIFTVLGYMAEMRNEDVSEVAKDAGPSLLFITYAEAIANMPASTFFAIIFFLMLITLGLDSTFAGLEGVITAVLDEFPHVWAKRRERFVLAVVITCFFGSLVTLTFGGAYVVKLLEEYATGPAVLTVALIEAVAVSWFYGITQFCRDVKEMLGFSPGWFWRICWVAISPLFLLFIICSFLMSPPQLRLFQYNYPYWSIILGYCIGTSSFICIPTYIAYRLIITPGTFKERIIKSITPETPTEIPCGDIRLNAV
Somatostatin receptor type 2 (Homo sapiens), sequence (P30874 whole entry): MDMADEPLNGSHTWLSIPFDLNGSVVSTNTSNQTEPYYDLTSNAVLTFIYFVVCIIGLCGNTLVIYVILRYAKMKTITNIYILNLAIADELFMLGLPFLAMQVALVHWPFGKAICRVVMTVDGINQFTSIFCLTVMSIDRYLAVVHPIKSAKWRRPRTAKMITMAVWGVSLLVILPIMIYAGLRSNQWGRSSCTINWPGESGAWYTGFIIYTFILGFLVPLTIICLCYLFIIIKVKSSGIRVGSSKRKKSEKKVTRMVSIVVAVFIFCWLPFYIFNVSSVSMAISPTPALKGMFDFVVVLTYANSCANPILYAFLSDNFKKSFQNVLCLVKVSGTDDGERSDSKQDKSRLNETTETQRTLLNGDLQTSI
5-hydroxytryptamine receptor 1B (Rattus norvegicus), sequence (P28564 whole entry): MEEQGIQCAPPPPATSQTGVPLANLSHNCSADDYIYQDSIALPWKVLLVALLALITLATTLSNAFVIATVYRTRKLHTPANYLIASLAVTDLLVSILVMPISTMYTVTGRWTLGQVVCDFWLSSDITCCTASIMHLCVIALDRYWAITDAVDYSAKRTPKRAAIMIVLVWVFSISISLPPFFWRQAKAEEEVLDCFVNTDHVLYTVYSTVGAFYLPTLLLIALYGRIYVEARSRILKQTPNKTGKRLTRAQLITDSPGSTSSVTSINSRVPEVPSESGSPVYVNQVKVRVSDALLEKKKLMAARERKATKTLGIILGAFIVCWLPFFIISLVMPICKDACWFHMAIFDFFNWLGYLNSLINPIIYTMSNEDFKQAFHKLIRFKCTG
Estrogen receptor (Homo sapiens), sequence (P03372 whole entry): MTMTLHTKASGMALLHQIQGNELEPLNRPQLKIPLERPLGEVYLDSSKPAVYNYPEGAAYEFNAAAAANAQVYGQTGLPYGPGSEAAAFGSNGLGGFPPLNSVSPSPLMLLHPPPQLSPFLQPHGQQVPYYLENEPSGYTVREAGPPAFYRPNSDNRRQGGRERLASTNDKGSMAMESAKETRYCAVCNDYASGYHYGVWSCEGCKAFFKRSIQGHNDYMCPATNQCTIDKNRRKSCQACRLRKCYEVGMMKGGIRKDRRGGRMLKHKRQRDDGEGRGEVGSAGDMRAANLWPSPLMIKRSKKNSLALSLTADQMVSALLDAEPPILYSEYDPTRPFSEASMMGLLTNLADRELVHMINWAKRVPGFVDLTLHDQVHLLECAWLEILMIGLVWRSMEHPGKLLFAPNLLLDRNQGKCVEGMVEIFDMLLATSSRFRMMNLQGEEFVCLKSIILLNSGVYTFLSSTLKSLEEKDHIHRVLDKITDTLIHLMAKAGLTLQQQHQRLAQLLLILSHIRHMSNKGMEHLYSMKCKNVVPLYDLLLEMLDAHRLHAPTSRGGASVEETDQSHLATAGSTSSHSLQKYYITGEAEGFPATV
Mu-type opioid receptor (Homo sapiens), sequence (P35372 whole entry): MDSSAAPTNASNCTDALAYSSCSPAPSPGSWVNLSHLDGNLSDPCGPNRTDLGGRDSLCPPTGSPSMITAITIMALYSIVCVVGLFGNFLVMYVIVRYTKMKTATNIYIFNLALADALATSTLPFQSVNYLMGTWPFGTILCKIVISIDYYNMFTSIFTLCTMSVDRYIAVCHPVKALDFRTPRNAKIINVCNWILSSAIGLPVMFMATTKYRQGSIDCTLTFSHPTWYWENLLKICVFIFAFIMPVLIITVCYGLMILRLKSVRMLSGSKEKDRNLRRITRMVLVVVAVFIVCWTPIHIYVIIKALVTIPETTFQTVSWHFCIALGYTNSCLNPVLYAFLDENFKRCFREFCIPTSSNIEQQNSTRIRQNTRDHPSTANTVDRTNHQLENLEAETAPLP
MAO-A, sequence (P21397 whole entry): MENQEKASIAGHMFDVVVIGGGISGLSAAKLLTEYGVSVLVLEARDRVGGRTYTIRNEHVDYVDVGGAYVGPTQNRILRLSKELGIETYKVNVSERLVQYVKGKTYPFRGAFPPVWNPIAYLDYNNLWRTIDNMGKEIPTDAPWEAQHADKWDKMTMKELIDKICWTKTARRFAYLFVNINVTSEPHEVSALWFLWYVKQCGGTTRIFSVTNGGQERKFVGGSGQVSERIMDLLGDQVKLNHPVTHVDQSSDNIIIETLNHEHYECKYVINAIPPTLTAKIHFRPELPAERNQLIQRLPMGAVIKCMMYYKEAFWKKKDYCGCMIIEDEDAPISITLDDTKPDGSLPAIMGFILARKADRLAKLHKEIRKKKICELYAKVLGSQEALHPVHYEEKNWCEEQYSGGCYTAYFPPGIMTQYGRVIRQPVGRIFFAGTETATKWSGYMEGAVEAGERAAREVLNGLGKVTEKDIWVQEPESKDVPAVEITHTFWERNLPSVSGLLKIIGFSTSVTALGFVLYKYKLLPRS
Adenosine receptor A2a (Homo sapiens), sequence (P29274 whole entry, the tested form may be a part): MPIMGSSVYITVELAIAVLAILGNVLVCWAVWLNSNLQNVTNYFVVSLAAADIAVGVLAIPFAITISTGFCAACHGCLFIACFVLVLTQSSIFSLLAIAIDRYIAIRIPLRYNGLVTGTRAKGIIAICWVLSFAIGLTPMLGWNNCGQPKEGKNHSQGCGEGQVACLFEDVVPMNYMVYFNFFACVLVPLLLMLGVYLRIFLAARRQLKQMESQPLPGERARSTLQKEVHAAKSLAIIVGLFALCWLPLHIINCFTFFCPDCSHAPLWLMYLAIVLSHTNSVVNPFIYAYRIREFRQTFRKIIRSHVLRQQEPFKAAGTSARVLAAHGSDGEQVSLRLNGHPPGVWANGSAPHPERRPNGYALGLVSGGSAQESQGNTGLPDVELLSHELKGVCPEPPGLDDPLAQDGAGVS
D(3) dopamine receptor (Homo sapiens), sequence (P35462 whole entry): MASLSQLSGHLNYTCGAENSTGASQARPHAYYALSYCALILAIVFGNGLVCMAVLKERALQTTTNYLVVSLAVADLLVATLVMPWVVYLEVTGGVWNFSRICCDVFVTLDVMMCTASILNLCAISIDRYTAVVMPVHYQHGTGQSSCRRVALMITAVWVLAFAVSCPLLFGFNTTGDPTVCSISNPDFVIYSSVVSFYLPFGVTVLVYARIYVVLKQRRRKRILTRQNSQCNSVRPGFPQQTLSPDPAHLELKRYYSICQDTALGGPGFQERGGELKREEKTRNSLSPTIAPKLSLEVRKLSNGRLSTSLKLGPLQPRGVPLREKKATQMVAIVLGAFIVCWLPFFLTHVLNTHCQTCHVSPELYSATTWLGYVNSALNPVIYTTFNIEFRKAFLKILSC
D(2) dopamine receptor (Homo sapiens), sequence (P14416 whole entry): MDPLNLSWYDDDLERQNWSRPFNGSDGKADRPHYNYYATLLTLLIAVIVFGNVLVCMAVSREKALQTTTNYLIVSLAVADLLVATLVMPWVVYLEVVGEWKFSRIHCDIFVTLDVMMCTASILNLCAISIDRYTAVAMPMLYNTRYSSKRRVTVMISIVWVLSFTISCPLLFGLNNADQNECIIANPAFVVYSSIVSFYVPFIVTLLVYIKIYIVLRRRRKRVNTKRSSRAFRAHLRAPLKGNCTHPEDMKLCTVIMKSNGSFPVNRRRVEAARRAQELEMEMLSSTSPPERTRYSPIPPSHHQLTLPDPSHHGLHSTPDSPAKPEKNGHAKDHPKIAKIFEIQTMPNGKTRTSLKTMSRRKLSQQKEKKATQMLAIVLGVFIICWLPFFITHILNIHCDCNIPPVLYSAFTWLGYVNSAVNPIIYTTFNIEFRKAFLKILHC

| SMILES | inhibition [1] [%] | inhibition [2] [%] | inhibition [3] [%] | Cmax [4] [µM] | inhibition [5] [%] | inhibition [6] [%] | inhibition [7] [%] | inhibition [8] [%] | inhibition [9] [%] | inhibition [10] [%] | inhibition [11] [%] | Vd [12] [L/kg] | inhibition [13] [%] | inhibition at 10 µM (MAO-B) [%] | inhibition (Rattus norvegicus [14]) [%] | EC20 (Oryctolagus cuniculus) [nM] | inhibition [15] [%] | remaining at 10 min, 3 µM [16] [%] | inhibition [17] [%] | Activity (Rattus norvegicus [18]) [%] | also measured |
| --- | --- | --- | --- | --- | --- | --- | --- | --- | --- | --- | --- | --- | --- | --- | --- | --- | --- | --- | --- | --- | --- |
| COc1cccc2c1C(NC[C@]1(c3ccccc3)CC[C@H](O)CC1)=NS2(=O)=O | 9 | 4 | 4 | 6.1 | 5 | -6 | 42 | -9 | 18 | 6 | 14 | 3.2 | -1 | 3 | 3 | 600 | -4 | 90 | -5 | 66 | inhibition [19]: 0%; inhibition (Rattus norvegicus [20]): 29%; AUC [21]: 2.7 µM·h; inhibition [22]: 10%; remaining at 10 min, 3 µM [23]: 68%; clearance [24]: 27 mL/min/kg; inhibition (Rattus norvegicus [25]): 24%; concentration at 5 min [26]: 153 µM; Activity (Rattus norvegicus [27]): 13%; inhibition at 10 µM [28]: 0%; inhibition at 10 µM (MAO-A): 3%; remaining at 10 min, 3 µM [29]: 53%; inhibition [30]: 4%; inhibition [31]: 53%; inhibition (Rattus norvegicus [32]): 9%; inhibition [33]: 8%; inhibition (Rattus norvegicus [34]): 23%; inhibition [35]: 19% |
| COc1cccc2c1C(NC[C@]1(c3ccccc3)CC[C@H](NC(=O)OC(C)C)CC1)=NS2(=O)=O | 29 | 0 | -2 | 4.7 | 25 | -2 | 23 | 11 | 37 | 10 | 17 | 0.3 | 4 | 9 | 13 | <700 | 0 | 85 | 23 | 68 | inhibition [19]: 31%; inhibition (Rattus norvegicus [20]): 2%; AUC [21]: 1.8 µM·h; inhibition [22]: -6%; remaining at 10 min, 3 µM [23]: 29%; clearance [24]: 9.4 mL/min/kg; inhibition (Rattus norvegicus [25]): 15%; concentration at 5 min [26]: 38 µM; Activity (Rattus norvegicus [27]): 44%; inhibition at 10 µM [28]: 15%; inhibition at 10 µM (MAO-A): 10%; remaining at 10 min, 3 µM [29]: < 1%; inhibition [30]: 6%; inhibition [31]: 15%; inhibition (Rattus norvegicus [32]): 30%; inhibition [33]: 6%; inhibition (Rattus norvegicus [34]): 64%; inhibition [35]: 13% |

Reference: ChEMBL document CHEMBL3621160, “Pseudosaccharin amines as potent and selective KV1.5 blockers” (Bioorg Med Chem Lett, 2015)
